Tested on: MS2 coat protein
Test: apparent Kd, MS2 coat protein; higher = weaker binding; RNA-MaP array; FMN 200 µM where present
Procedure, shortened: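 Stalled E. coli RNA polymerase produced the designs on Illumina sequencing-chip clusters. SNAP-549-labelled MS2 coat protein was added from 0.7 or 1.5 nM, doubling to 3 µM, without and then with constant ligand, in 100 mM Tris-HCl pH 7.5, 80 mM KCl, 4 mM MgCl2, BSA, DTT, yeast tRNA and Tween-20. The apparent Kd is the median of filtered per-cluster fits of green signal normalised to red-channel RNA signal and control-cluster median Fmax.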

[1] = designed as: ON switch for flavin mononucleotide, no ligand
[2] = ligand present: flavin mononucleotide, designed as: ON switch for flavin mononucleotide
[3] = designed as: OFF switch for flavin mononucleotide, no ligand
[4] = ligand present: flavin mononucleotide, designed as: OFF switch for flavin mononucleotide

Row | Sequence | apparent Kd [1] [nM] | apparent Kd [2] [nM] | apparent Kd [3] [nM] | apparent Kd [4] [nM]
1 | UGGUACUAGGGAGGAUAUGGGAAGAUACAUGAGGAUCACCCAUGUUUAAGAAUGCCGAGAGGCGACUAGAAGGCCCUAGUACCU | 311 | 15.3 |  | 
2 | UGGUACUAGGGAGGAUAUGGGAAGAUACAUGAGGAUCACCCAUGUUUAUGAAUGCCGAGAGGCAACUAGAAGGCCCUAGUACCU | 292 | 13 |  | 
3 | UGGUACUAGGGAGGAUAUGGGAAGGUACAUGAGGAUCACCCAUGUUUAAGAAUGCCGAGAGGCAACUAGAAGGCCCUAGUACCU | 204 | 13.6 |  | 
4 | UGGUUAUAUGAAGGAUAUACUUAACAUGAGGAUCACCCAUGUGGUGUUGUGAGUGAGUGAGUUUAGUAGAAGGUCAAUUCUUUU |  |  | 176 | 197
5 | UGGUUGUGUGUCAGGAUAUGGUCUGGUGUUUCGGGCUAGAAGGGACAUGAGGAUCACCCAUGUGGCUGGUGCGC |  |  | 149 | 186
6 | UGGUUUGGGCUAGAUGCACAGACAUGAGGAUCACCCAUGUCUGAGGAUAUGCGUCAACAUAGGCAGCAGAAGGCAGACAUUCGC |  |  | 16.8 | 30.5
7 | UGUAAUGUUAUUACAGAGGUUUAGAAGGAUAUACAUCGACAUGACCGUACAUGAGGAUCACCCAUGUAGAAGGUCUAACUUCGU |  |  | 5.43 | 5.31
8 | UGUAUGUAGGCAGGAUAUACAUGAAUAUAUAUGAUGUAGUAUGAUGUAACAUGAGGAUCACCCAUGUAGAAGGGCCAGUGUAUG |  |  | 77.8 | 129
9 | UGUCCAUAGCAGAAGGACAUGAAUAAACAUGAAAACAUGAGGAUCACCCAUGUAGGAUAUGCUAUGGACUAAGAGCGAAAGCUC |  |  | 7.06 | 48.1
10 | UGUCCAUAGCAGAAGGACAUGAGGAUCACCCAUGUAAUCAUACAACCAAAUGUAGGAUAUGCUAUGGACUAAGAGCGAAAGCUC |  |  | 7.5 | 34.4
11 | UGUCCAUAGCAGAAGGCACAUCCACAAAAUAAAACAUGAGGAUCACCCAUGUGAGGAUAUGCUAUGGACUAAGAGCGAAAGCUC |  |  | 5.44 | 21.8
12 | UGUCGCAGCAGAGGAUAUUACAUGAGGAUCACCCAUGUAUGAACCAAUAGCUGGAAACAGCAAUGUAAGAAGGCUGCUCCGACA |  |  | 11.7 | 128
13 | UGUCGGAGCAGAGGAUAUUACAUGAGGAUCACCCAUGUAAUAAGAUCAAGCUGGAAACAGCAAUGUAAGAAGGCUGCUCCGACA |  |  | 16.9 | 43.3
14 | UGUCGGAGCAGAGGAUAUUACAUGAGGAUCACCCAUGUAUCAACCAAUAGCUGGAAACAGCAAUGUAAGAAGGCUGCUCCGACA |  |  | 7.54 | 19.8
15 | UGUCGGAGCAGAGGAUAUUACAUGAGGAUCACCCAUGUAUGAACCAAUAGAUGGAAACAGCAAUGUAAGAAGGCUGCUCCGACA |  |  | 95.9 | 346
16 | UGUCGGAGCAGAGGAUAUUACAUGAGGAUCACCCAUGUAUGAACCAAUAGCUGGAAACAGCAAUGUAAGAAGGCGGCUCCGACA |  |  | 5.18 | 9.07
17 | UGUCGGAGCAGAGGAUAUUACAUGAGGAUCACCCAUGUAUGAACCAAUAGCUGGAAACAGCAAUGUAAGAAGGCUGCGCCGACA |  |  | 12.5 | 153
18 | UGUCGGAGCAGAGGAUAUUACAUGAGGAUCACCCAUGUAUGAACCAAUAGCUGGGAACAGCAAUGUAAGAAGGCUGCUCCGACA |  |  | 18.6 | 201
19 | UGUCGGAGCAGAGGAUAUUACAUGAGGAUCACCCAUGUAUGAACCAAUAGUUGGAAACAGCAAUGUAAGAAGGCUGCUCCGACA |  |  | 11.5 | 94.6
20 | UGUCGGUGCAGAGGAUAUUACAUGAGGAUCACCCAUGUAUGAACCAAUAGCUGGAAACAGCAAUGUAAGAAGGCUGCUCCGACA |  |  | 11.8 | 168
21 | UGUCUGAGCAGAGGAUAUUACAUGAGGAUCACCCAUGUAUGAACCAAUAGCUGGAAACAGCAAUGUAAGAAGGCUGCUCCGACA |  |  | 12.6 | 199
22 | UGUCUGUCAGGAUAUCCAGAAGAGAAGAAAGUAAGAUGAGUGGAGAAGGGACAUGAGGAUCACCCAUGUAAUUA |  |  | 31 | 36.4
23 | UGUGAGAUGAUGUUAGAUAGGAGAACAUGAGGAUCACCCAUGUAGGAUAUUCAAAGACGAAGAUAGAAGAAGGACAUAGGUAUC |  |  | 30.3 | 78.2
24 | UGUGAGUUGAUGUUAGAUAGGAGUACAUGAGGAUCACCCAUGUAGGAUAUUCAAAGACGCAGAUAGAAGAAGGACAUAGGUUUC |  |  | 16.1 | 14.8
25 | UGUGCGUAUGUGAGGAUAUGCUGGUCCUUGGAUCAGCAGAAGGCACAUGAGGAUCACCCAUGUGGUGUCGUACC |  |  | 314 | 48
26 | UGUGCGUAUGUGAGGAUAUGCUGGUCCUUGGCUCGGCAGAAGGCACAUGAGGAUCACCCAUGUGGUGUCGUACA |  |  | 227 | 37.5
27 | UGUGUCUGUAGAGGAUAUCCGAGCGUUCGGCGAGGAGAAGGCUGCAACACAUGAGGAUCACCCAUGUAGGUUGUGUCUCCCUAC |  |  | 10.9 | 32.2
28 | UGUGUGAGACAGGAUAUGCCGGAUGAAAGGCAGGUAGAAGGGUCUACAUGAGGAUCACCCAUGUGGCCGGUUGG |  |  | 17.4 | 18.7

Row | Sequence | apparent Kd [1] [nM] | apparent Kd [2] [nM] | apparent Kd [3] [nM] | apparent Kd [4] [nM]
29 | UGUGUGAGACAGGAUAUGCCGGUUGUAUUGCUGGUAGAAGGGUCUACAUGAGGAUCACCCAUGUGGCCGGUUGG |  |  | 18.6 | 23.2
30 | UGUGUGUGACAGGAUAUGCUGGUUGUGAGGCGGGUAGAAGGGUCUACAUGAGGAUCACCCAUGUGGCCGGUUGG |  |  | 18.7 | 18.7
31 | UGUGUGUGGCAGGAUAUGCCGGUCGUUGGUCGGGUAGAAGGGUCUACAUGAGGAUCACCCAUGUGGCCGGUUGG |  |  | 46.8 | 44
32 | UGUGUGUGGGCAGGAUAUGCGUGAAGAUGUAUGAUGUAGUGUGAUGUAACAUGAGGAUCACCCAUGUAGAAGGGCCGGUGUGUG |  |  | 124 | 129
33 | UGUGUUGCGCAGGAUAUGCUGGACAUGAGAGCUGCAGAAGGGCGAACAUGAGGAUCACCCAUGUUUUCCUCGGC |  |  | 14.1 | 14.6
34 | UGUUACUAGUAAGGAUAUACUUGCAAUAAGCUUGUAGAAGGUACAGUCUUUUGUAUAACAUGUUUACAUGAGGAUCACCCAUGU | 10.6 | 9.66 |  | 
35 | UGUUACUAGUAAGGAUAUACUUGCGAUAAGCUUGUAGAAGGUACAGUCUUUUGUAUAACACGUUUACAUGAGGAUCACCCAUGU | 6.94 | 6.01 |  | 
36 | UGUUGUAAUACAGGAUAUAUAUUAUUUUUAUUUAUAGAAGGGUAAUCACAUGAGGAUCACCCAUGUAUAUACGAGGAAGAAGAG | 209 | 251 |  | 
37 | UGUUGUAUUACAGGAUAUCUAUGAUUUUUGUUUAGAGAAGGGUAUUCACAUGAGGAUCACCCAUGUAUAUACGAGGAAGUUGUG | 60.3 | 74.7 |  | 
38 | UGUUGUAUUACAGGAUAUCUAUUGUUUUUAUUUAGAGAAGGGUAUUCACAUGAGGAUCACCCAUGUAUAUACGAGGAAGUUGUG | 59.4 | 63.2 |  | 
39 | UUAAAAGUGACAUGAGGAUCACCCAUGUGAAUUAGUAGUAGCAGAAGGCACGUGGGAAGACCAAGUGAGGAUAUGUAGCUUUAA | 515 | 44 |  | 
40 | UUAAAUCAUGUAGGAUAUGCAUGGCGAAGCUACGCAGAAGGACAUGAGGAUCACCCAUGUUAAAGCGACCGAGUUCGGUUGCAA |  |  | 124 | 214
41 | UUAAAUCAUGUAGGAUAUGCAUGGCGAAGCUACGCAGAAGGACAUGAGGAUCACCCAUGUUAUAGCUACCGAGUAAGGUGGCAA |  |  | 92.6 | 227
42 | UUAAAUCAUGUAGGAUAUGCAUGGCGAAGCUACGCAGAAGGACAUGAGGAUCACCCAUGUUCAAGCUACCGAGUUCGGUGGCAA |  |  | 23.3 | 148
43 | UUAAAUCAUGUAGGAUAUGCAUGGCGAAGCUACGCAGAAGGACAUGAGGAUCACCCAUGUUCUGGCUACCGAGUACGGUGGCAA |  |  | 20.5 | 81.2
44 | UUAAAUCGAAACAUGAGGAUCACCCAUGUGUUGUAAUUAACAUAGGAUAUGUAAAUACUUUUUUAAUAGAAGGAUGAUAAUACU | 17 | 12.9 |  | 
45 | UUAAAUCGAAACAUGAGGAUCACCCAUGUGUUGUAAUUAAUAUAGGAUAUGUAUAUACUUUUAUAAUAGAAGGAUGAUAAUACU | 15.4 | 11.1 |  | 
46 | UUAAUAUAUCAGGAUAUGAUUAUAUGUGUUGAAUCAGAAGGGAUAACAUGAGGAUCACCCAUGUUGUGGAGUGA |  |  | 69.3 | 206
47 | UUAAUGACUGUGAGGAUAUCGGAUAGAUAGAUAUUCGAGAAGGUACAUGAGGAUCACCCAUGUGUGAUUAGAGA |  |  | 245 | 291
48 | UUAAUGUGAGGAUAUCAAGAGAGAAAGAGUAAUGGUAAAUAUGAGAAGGCACAUGAGGAUCACCCAUGUUCUUC |  |  | 15.9 | 15.5
49 | UUAAUGUGAGGAUAUCAGGUGUGCUAGCGUACUGGUACAUCUGAGAAGGCACAUGAGGAUCACCCAUGUUCUUC |  |  | 37 | 135
50 | UUAAUUAAUUAAUUCCAGUUUACAUGAGGAUCACCCAUGUAUAAGGAUAUGCAGUGGAAUACACUGCAGAAGGUAUACAUCUGG |  |  | 18.4 | 35.8
51 | UUAAUUAAUUAAUUGCAGAAUUACAUGAGGAUCACCCAUGUAUAGGAUAUCGUCAGGAAUACUGACGAGAAGGAUACAUACUGC |  |  | 17.9 | 26.6
52 | UUAAUUAUACAAGGAUAUCUAUUGUAGUUUCGACUGACAUGAGGAUCACCCAUGUAAAUAUGUUAAGAGAAGGUGUAUUUUAAA | 56.8 | 40.4 |  | 
53 | UUAAUUAUACAAGGAUAUCUAUUGUAGUUUCGACUUACAUGAGGAUCACCCAUGUUAAUAUGUUUAGAGAAGGUGUAUUUUCUG | 51 | 49.5 |  | 
54 | UUAAUUAUACAAGGAUAUCUAUUGUUAUGUCGACUUACAUGAGGAUCACCCAUGUUAAUAUAUGAAGAGAAGGUGUAUUUUCAG | 157 | 90 |  | 
55 | UUAAUUAUACAAGGAUAUCUAUUGUUCUUUCGACUUACAUGAGGAUCACCCAUGUUAAUAUAUAUAGAGAAGGUGUAUUUUCAG | 43.3 | 25.4 |  | 

— the EternaBench riboswitch data
